# PDI turbidity: inhibitors of human PDI, primary screen, biochemical, turbidity, single point, plate reader; AID 588391, 2011; hit rate 0.052% among 350,000; inhibition, % at 10 µM; PDI insulin aggregation turbidity, A650, 90 min; Protein disulfide-isomerase (Homo sapiens), P07237;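 active = mean inhibition across replicates of 30% or more, whatever share of single replicates reach that level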
# Target sequence (P07237 whole entry, looked up): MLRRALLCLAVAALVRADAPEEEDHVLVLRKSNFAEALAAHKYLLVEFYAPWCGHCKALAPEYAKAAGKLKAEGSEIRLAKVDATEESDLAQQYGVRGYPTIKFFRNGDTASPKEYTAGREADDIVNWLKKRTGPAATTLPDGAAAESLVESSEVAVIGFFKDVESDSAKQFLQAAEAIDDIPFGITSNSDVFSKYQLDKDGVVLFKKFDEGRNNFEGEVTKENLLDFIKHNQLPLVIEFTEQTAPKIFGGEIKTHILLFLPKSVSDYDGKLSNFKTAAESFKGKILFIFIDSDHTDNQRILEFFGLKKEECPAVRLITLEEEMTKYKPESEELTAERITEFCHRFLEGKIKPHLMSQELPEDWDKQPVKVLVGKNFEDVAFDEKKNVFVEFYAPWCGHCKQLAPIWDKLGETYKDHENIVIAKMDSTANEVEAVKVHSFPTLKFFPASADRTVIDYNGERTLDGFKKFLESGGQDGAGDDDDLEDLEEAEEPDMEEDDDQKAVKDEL
# CAL PDZ FP-1: CAL PDZ peptide-binding inhibitors, primary screen, biochemical, fluorescence polarization, Cer-tagged CAL PDZ, HTS. purified CAL PDZ, TMR-peptide fluorescence polarization, 1 h. inhibition, % at 20 µM. hit rate 0.02% among 330,000. AID 504414, 2011. Golgi-associated PDZ and coiled-coil motif-containing protein (Homo sapiens), Q9HD26;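 active = highest replicate inhibition of at least 40%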;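 also: plate controls were DMSO neutral control wells for no effect and unlabeled competitor peptide control wells for full effect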
#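 System: purified tagged CAL PDZ domain construct (CerCALP). Schedule: 1 h incubation at room temperature before polarization reading. Medium: 25 mM sodium phosphate pH 7.4, 150 mM NaCl, TCEP, IgG, Thesit. Read-out: percent inhibition from loss of millipolarization. Measured by: FP readout, S and P plane fluorescence. Probe or stimulus: fluorescent TMR peptide probe.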
# CAL PDZ FP-2: untagged CAL PDZ binding inhibitors, primary screen, biochemical, fluorescence polarization, HTS; hit rate 0.92% among 300,000; Golgi-associated PDZ and coiled-coil motif-containing protein (Homo sapiens), Q9HD26; inhibition, % at 24.9 µM; purified CAL PDZ, TMR-peptide fluorescence polarization, 1 h;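 active = mean inhibition of at least 30% with at least half of replicates also reaching 30%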;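 also: 0% = DMSO neutral control and 100% = excess unlabeled competitor peptide PRC23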
# ERp5 inh: inhibitors of ERp5-driven insulin aggregation, primary screen, biochemical, turbidity, absorbance 650 nm, single point; Protein disulfide-isomerase A6 (Homo sapiens), Q15084; 90 min; inhibition, % at 9.99 µM; hit rate 0.05% among 350,000; AID 651711, 2012;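 active = mean replicate inhibition above about 25%, with every replicate also reaching it, limit read from the data, passing the limit was not always enough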
# Rin1 Abl inh: inhibitors of Rin1-Abl protein binding, primary screen, biochemical, TR-FRET; inhibition, % at 7.35 µM; Tyrosine-protein kinase ABL1 (Homo sapiens) + Ras and Rab interactor 1 (Homo sapiens), …; hit rate 0.4% among 360,000; in the data active = inhibition above about 5%, passing the limit was not always enough
# ERAP1 HTS inh: human ERAP1 aminopeptidase inhibitors, primary screen, biochemical, single point, plate reader | Endoplasmic reticulum aminopeptidase 1 (Homo sapiens), Q9NZ08 | recombinant ERAP1, Leu-AMC fluorescence, 60 min | inhibition, % at 10.7 µM | hit rate 0.15% among 340,000;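 active = mean replicate inhibition of at least 30%, or all replicates individually reaching that 30% level; inactive = mean below 30% and not every replicate reaching it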;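 also: 0% = neutral control wells and 100% = L-leucinethiol positive control wells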
# An asterisk follows results filed as active; ? = inconclusive; / = not tested or not shown; ! = a repeat was not active. The list is not random: actives were taken first. Their share in the collection is about 1.1%.
SMILES,PDI turbidity,CAL PDZ FP-1,CAL PDZ FP-2,ERp5 inh,Rin1 Abl inh,ERAP1 HTS inh
COc1cc(/C=C2\C(=O)NC(=O)N(c3ccccc3)C2=O)c([N+](=O)[O-])cc1OC,-5,46*,0,-1,-3,2
COC(=O)[C@H]1[C@H](CO)[C@H]2Cn3c(ccc(/C=C/c4ccccc4)c3=O)[C@@H]1N2C(=O)C1CC1,/,/,/,-5,/,0
COc1ccc(/C=C2\C(=O)NC(=S)N(C)C2=O)cc1C,3,-2,-2,3,1,34*
CCN1CC2(COC(=O)c3ccccc3N)CCC(OC)C34C5CC6C(OC)CC(O)(C5C6OC)C(O)(C(OC)C23)C14 (stereo not given),?,-1,-3,/,1,/
N#Cc1ccc(-c2ccc([C@@H]3[C@H]4CN(C(=O)Cc5ccccc5)CCCCN4[C@H]3CO)cc2)cc1,/,/,/,-3,/,-2
O=C(Cc1ccccc1)N1CCCCN2[C@H](CO)[C@@H](c3ccc(C#Cc4ccccc4)cc3)[C@@H]2C1,/,/,/,0,/,-3
O=C(O)[C@H]1[C@H](CO)[C@H]2Cn3c(ccc(-c4ccc(F)cc4)c3=O)[C@@H]1N2CC1CCCC1,/,/,/,-6,/,1
COC(=O)[C@H]1[C@H](CO)[C@H]2Cn3c(ccc(-c4ccccc4)c3=O)[C@@H]1N2CC1CC1,/,/,/,-5,/,-2
COc1ccc(NC(=O)N2CCC3(CC2)OCCO3)cc1,2,-1,-3,5,1,1
CCCCOC(=O)c1ccccc1C(=O)OCCCC,9,0,42*,-2,1,1
Cc1ccc(OC(=O)N(C)C[C@@H]2OCc3ccccc3-c3c(n(C)c4ccccc34)C(=O)N([C@@H](C)CO)C[C@H]2C)cc1,/,/,/,-2,/,-2
COc1cccc(C(=O)C2CN(C)CC2c2ccc(Cl)cc2)c1 (stereo not given),3,-3,-3,3,-3,1
O=C(O)CC1OCC=C2CN3CCC45C6=CC(=O)C(=O)C([N+](=O)[O-])=C6NC4C1C2CC35 (stereo not given),75*,1,-3,/,3,/
CCCC[C@@H](C)C[C@@H](C)C(=O)N(C)[C@@H](CC(C)C)C(=O)N[C@H](C(=O)N(C)[C@H](C(=O)N1C[C@@H](O)C[C@H]1C(=O)N1C(=O)C=C[C@@H]1C)C(C)C)C(C)OC(C)=O (stereo not given in full),37*,0,-4,/,1,/
O=C(O)CC1OCC=C2CN3CCC45c6ccccc6NC4C1C2CC35 (stereo not given),-9,-1,-4,2,0,-1
O=C1C(=O)c2cccc3cccc1c23,1,-2,-9,-3,-2,0
CCn1nc(-c2ccccc2)nc2c(=O)n(C)c(=O)nc1-2,/,1,-4,/,27*,/
COC(=O)[C@@H]1[C@@H](CO)[C@@H]2Cn3c(ccc(-c4ccccc4F)c3=O)[C@H]1N2,/,/,/,0,/,-3
O=[N+]([O-])c1ccc(-c2ccccc2)c([As](=O)(O)O)c1,2,0,/,1,1,-1
CNC(=O)OCc1n(C)cc[n+]1C,-4,1,0,7,-2,84*
Cc1cc(OC(C)C(=O)NCc2ccncc2)c2c3c(c(=O)oc2c1)CCCC3 (stereo not given),3,-3,-1,6,-5,0
C/C=C/c1ccc([C@@H]2[C@@H](CO)N3CCCCN(C(=O)Cc4cccnc4)C[C@@H]23)cc1,/,/,/,1,/,-1
C1CCC2S[C@H]3CCCCC3NC2C1 (stereo not given in full),6,-1,58*,-1,-1,/
CCOC(=O)[C@@H]1[C@@H]2NC(=O)N(C)[C@@]1(C)Oc1ccccc12,/,/,/,-1,/,0
CCN1C[C@]2(COC(=O)c3ccccc3N)CC[C@H](OC)C34[C@@H]5C[C@H]6[C@H](OC)[C@@H]5[C@](O)(C[C@@H]6OC)[C@@](O)([C@H]13)[C@@H](OC)[C@@H]42,45*,-5,0,2,2,-2
SMILES,PDI turbidity,CAL PDZ FP-1,CAL PDZ FP-2,ERp5 inh,Rin1 Abl inh,ERAP1 HTS inh
C[N+]1(C)[C@@H]2CC[C@H]1CC(OC(=O)[C@@H](CO)c1ccccc1)C2 (stereo not given in full),1,0,3,-1,1,28
CN1C(=O)/C(=C/C=C/c2ccco2)C(=O)NC1=S,5,-4,-3,2,5.4*,2
CCC1CN1P(=O)(c1ccccc1)N1CC1CC (stereo not given),-2,0,113*,3,3,2
CNC(=O)OCCc1nccn1C,1,0,-4,/,3,/
C[N+]1(C)CCc2cc3c(cc2[C@H]1[C@@H]1OC(=O)c2c1ccc1c2OCO1)OCO3,2,-1,0,0,-2,53*!
CCn1c(O)c(C=NCc2cccs2)c(=O)[nH]c1=O,2,0,51*,/,-4,/
O=C1CC=C2C3CC4N(CCC45c4cc(O)c(O)cc4N1C25)CC3=CCBr (stereo not given),8,1,0,-1,31*,3
CN(C)c1ccc(C=C2C(=O)NC(=S)NC2=O)cc1,-2,0,185*,2,0,11
CCC(C)N1C(=O)/C(=C\c2cc3c4c(c2)CCCN4CCC3)C(=O)NC1=S (stereo not given),8,0,65*,4,-3,5
Cc1ccc(/C=C2\C(=O)NC(=O)N(Cc3ccccc3Cl)C2=O)o1,1,-3,-3,2,5,50*
COc1ccc(C(CNC(=O)Cc2ccc(Cl)c(Cl)c2)N2CCCCC2)cc1 (stereo not given),-1,0,61*,-8,-1,-4
C=CC1CN2CCC1CC2C(OC(C)=O)c1ccnc2ccc(OC)cc12 (stereo not given),8,-1,58*,-5,-4,/
CN1CC(C(=O)c2cccc(C(F)(F)F)c2)C(c2ccc(Cl)cc2)C1 (stereo not given),0,1,59*,1,2,1
Cc1ccc(-n2c(O)c(C=NC3CCCC3)c(=O)[nH]c2=O)c(C)c1,10,0,49*,/,4,/
COc1cc(/C=C2\C(=O)NC(=O)N(c3ccccc3)C2=O)cc(OC)c1O,0,-1,/,/,0,/
Cc1cc(OC(C)C(=O)NCc2ccncc2)c2c3c(c(=O)oc2c1)CCC3 (stereo not given),3,-1,31*,-18,-3,-1

# Screening data as filed in PubChem.
